≈ marks a conversion by molar mass, not a printed value. Calls of active or inactive are those of the source. The calls are words filed in the database; no cut-off is given here.
What was measured:
[1] = target: T1, Peroxisome proliferator-activated receptor gamma (Homo sapiens, UniProt P37231); experiment: Partial agonist activity at human PPARgamma LBD expressed HEK293T cells after 12 to 14 hrs by dual-glo luciferase reporter gene assay
T1 sequence (P37231 whole entry): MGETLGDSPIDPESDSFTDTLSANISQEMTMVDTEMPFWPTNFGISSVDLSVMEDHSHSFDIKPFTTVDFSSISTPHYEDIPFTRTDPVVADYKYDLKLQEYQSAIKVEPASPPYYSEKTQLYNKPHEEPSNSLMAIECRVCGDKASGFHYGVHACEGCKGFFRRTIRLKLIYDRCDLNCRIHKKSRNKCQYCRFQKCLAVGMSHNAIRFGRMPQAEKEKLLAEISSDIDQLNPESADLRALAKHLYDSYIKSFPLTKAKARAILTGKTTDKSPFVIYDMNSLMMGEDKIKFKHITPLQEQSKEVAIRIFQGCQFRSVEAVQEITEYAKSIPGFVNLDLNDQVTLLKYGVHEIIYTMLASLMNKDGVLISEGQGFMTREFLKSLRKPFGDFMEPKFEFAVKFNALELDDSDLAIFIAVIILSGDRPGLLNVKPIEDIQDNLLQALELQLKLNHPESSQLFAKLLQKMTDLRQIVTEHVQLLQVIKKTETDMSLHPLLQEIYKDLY

[2] = target: T2, Bifunctional epoxide hydrolase 2 (Homo sapiens, UniProt P34913); experiment: Inhibition of recombinant human sEH using PHOME as substrate preincubated for 30 mins followed by substrate addition and measured after 30 mins by spectrofluorimetry
T2 sequence (P34913 whole entry): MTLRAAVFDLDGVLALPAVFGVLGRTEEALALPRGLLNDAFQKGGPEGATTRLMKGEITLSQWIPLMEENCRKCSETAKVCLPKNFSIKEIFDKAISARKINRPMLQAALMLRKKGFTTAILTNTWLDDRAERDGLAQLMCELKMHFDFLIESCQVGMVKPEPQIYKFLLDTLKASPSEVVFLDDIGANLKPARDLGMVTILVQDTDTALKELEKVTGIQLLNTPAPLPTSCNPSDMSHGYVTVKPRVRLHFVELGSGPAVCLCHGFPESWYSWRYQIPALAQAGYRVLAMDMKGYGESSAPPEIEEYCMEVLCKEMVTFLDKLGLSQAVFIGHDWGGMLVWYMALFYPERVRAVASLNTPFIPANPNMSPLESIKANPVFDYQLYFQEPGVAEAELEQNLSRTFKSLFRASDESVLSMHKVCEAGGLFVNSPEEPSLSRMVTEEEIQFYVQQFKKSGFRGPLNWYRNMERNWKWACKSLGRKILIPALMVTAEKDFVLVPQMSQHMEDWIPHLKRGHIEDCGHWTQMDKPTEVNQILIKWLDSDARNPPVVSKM

[3] = target: T3, Cysteinyl leukotriene receptor 1 (Homo sapiens, UniProt Q9Y271); experiment: Antagonist potency at human CysLT1R expressed in African green monkey COS7 cells assessed as inhibition of LTD4-induced Ca2+ levels after 60 mins by fura-2/AM-fluorescence based spectrofluorimetry; format: functional, cell-based; details: read-out: pA2 (converted)
T3 sequence (Q9Y271 whole entry): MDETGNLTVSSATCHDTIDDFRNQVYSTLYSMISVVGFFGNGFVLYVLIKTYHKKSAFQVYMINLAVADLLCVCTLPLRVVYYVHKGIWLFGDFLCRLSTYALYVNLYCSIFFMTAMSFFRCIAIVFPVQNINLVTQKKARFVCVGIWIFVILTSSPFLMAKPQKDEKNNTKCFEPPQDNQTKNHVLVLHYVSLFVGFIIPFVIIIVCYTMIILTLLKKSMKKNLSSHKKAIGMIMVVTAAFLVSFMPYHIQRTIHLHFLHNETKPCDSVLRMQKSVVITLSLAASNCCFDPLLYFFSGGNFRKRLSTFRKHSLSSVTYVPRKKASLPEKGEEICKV

[4] = target: T4, Peroxisome proliferator-activated receptor gamma (Mus musculus, UniProt P37238); experiment: Agonist activity at PPARgamma in mouse 3T3-L1 cells assessed as increase in CD36 mRNA expression at 1 uM after 15 days by quantitative real-time PCR method; format: cell-based; details: 3t3-l1, 360 h
T4 sequence (P37238 whole entry): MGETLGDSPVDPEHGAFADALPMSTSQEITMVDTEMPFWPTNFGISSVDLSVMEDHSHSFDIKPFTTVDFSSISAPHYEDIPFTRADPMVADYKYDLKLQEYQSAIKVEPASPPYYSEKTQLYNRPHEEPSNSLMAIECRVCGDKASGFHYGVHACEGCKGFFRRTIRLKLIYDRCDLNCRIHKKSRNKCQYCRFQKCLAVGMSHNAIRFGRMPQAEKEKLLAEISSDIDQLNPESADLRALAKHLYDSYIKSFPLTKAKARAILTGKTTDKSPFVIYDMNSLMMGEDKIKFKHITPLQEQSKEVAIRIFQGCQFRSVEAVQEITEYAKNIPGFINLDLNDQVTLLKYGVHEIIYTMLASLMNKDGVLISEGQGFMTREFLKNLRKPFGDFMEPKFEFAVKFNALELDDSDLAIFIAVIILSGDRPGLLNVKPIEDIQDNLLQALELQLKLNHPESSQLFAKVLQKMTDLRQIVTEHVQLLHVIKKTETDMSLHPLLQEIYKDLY

[5] = target: T4, Peroxisome proliferator-activated receptor gamma; experiment: Agonist activity at PPARgamma in mouse 3T3-L1 cells assessed as induction of adipocyte differentiation at 1 uM after 15 days by Oil Red O staining-based assay; format: cell-based; details: 3t3-l1, 360 h
[6] = target: T5, Peroxisome proliferator-activated receptor gamma (Mus musculus) (UniProt P37238); experiment: Agonist activity at PPARgamma in mouse 3T3-L1 cells assessed as increase in CPT1A mRNA expression at 1 uM after 15 days by quantitative real-time PCR method; format: cell-based
T5 sequence (whole entry): T4 sequence (P37238 whole entry)

[7] = target: T6, Nuclear receptor subfamily 1 group I member 2 (Homo sapiens, UniProt O75469); experiment: Agonist activity at human PXR LBD expressed HEK293T cells at 10 uM after 12 to 14 hrs by dual-glo luciferase reporter gene assay; format: ADME
T6 sequence (O75469 whole entry): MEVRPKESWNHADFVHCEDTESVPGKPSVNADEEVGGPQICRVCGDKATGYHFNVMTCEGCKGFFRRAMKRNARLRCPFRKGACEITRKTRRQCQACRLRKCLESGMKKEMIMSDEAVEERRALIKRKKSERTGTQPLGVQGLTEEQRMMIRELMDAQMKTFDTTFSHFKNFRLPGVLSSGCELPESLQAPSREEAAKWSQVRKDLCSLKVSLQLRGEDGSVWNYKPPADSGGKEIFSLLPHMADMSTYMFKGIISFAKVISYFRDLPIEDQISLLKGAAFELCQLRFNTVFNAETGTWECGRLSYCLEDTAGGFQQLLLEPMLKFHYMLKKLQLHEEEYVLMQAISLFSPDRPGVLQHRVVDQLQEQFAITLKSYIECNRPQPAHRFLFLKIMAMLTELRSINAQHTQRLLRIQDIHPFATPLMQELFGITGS

[8] = target: T7, Nuclear receptor subfamily 1 group I member 3 (Homo sapiens, UniProt Q14994); experiment: Agonist activity at human CAR LBD expressed HEK293T cells at 10 uM after 12 to 14 hrs by dual-glo luciferase reporter gene assay; format: ADME
T7 sequence (Q14994 whole entry): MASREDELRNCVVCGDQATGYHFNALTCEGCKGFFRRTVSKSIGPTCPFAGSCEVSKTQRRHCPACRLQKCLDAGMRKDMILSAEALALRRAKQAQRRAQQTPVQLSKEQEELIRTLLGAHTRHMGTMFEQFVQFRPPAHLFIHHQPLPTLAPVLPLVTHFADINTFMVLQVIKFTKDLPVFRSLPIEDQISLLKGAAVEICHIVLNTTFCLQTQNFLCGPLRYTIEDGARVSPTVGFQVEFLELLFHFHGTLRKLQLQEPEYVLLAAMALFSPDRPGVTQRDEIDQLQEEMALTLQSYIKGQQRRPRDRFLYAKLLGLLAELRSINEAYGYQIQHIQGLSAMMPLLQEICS

[9] = Aqueous solubility of the compound at 5 mg after 24 hrs by HPLC analysis; format: physicochemical; details: water
[10] = Lipophilicity, log D of the compound at 30 uM at pH 7.4 by HPLC method; format: physicochemical; details: buffer
[11] = Metabolic stability in Sprague-Dawley rat liver microsomes assessed as compound remaining at 10 uM in presence of NADPH regenerating system after 4 hrs by HPLC analysis; format: ADME, microsome; details: read-out: Stability
[12] = system: Mus musculus; experiment: Anti-inflammatory activity in zymosan-induced paw edema C57BL/6N mouse model assessed as reduction in paw edema at 10 mg/kg, po via gavage pretreated for 30 mins followed by zymosan injection and measured after 8 hrs post zymosan injection by plethysmometry; format: functional, organism-based
Method in brief: (§1)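 Zymosan was injected intraplantar into one hindpaw of C57BL/6N mice. Test compound or vehicle was given orally at 10 mg/kg 30 min beforehand. Paw edema was measured by plethysmometry at 8 h and 24 h after zymosan, with the contralateral hindpaw as a control.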

[13] = system: Mus musculus; experiment: Anti-inflammatory activity in zymosan-induced paw edema C57BL/6N mouse model assessed as reduction in paw edema at 10 mg/kg, po via gavage pretreated for 30 mins followed by zymosan injection and measured after 24 hrs post zymosan injection by plethysmometry; format: functional, organism-based; method in brief: as §1
[14] = system: HepG2; experiment: Cytotoxicity against human HepG2 cells at 1 to 100 uM after 48 hrs by WST assay; format: cell-based; details: hepg2, 48 h
[15] = target: T4, Peroxisome proliferator-activated receptor gamma; experiment: Agonist activity at PPARgamma in mouse 3T3-L1 cells assessed as induction of adipocyte differentiation at 0.3 to 3 uM after 15 days by Oil Red O staining-based assay; format: cell-based; details: 3t3-l1, 360 h
[16] = Elimination half life in C57BL/6JRj mouse at 10 mg/kg, po by LC-MS/MS analysis; format: ADME, organism-based; details: in vivo, read-out: beta t1/2 (converted)
Method in brief: (§2)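 Four healthy wild-type male C57Bl6/J mice received a single oral dose of 10 mg/kg. Plasma concentrations were followed over time to give uptake, bioavailability and terminal half-life. Results are mean±SEM, n=4.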

[17] = system: Mus musculus; experiment: Activation of PPARgamma in C57BL/6JRj mouse assessed as up-regulation of CD36 expression at 10 mg/kg, po administered as single dose measured at 8 hrs post dose relative to untreated control; format: functional, organism-based
Method in brief: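 Healthy wild-type male C57BL6/J mice were dosed orally at 10 mg/kg or with vehicle. Hepatic transcription of the PPARγ target gene CD36 was assessed in liver against vehicle-treated animals. Mean±SEM, n(vehicle)=2, n(treated)=4.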

[18] = system: Mus musculus; experiment: Drug uptake in C57BL/6JRj mouse at 10 mg/kg, po by LC-MS/MS analysis; format: ADME, organism-based; details: in vivo; method in brief: as §2
[19] = system: Mus musculus; experiment: Time at which plasma concentration stays above in-vitro EC50 for partial agonist activity at PPARgamma in C57BL/6JRj mouse at 10 mg/kg, po by LC-MS/MS analysis; format: organism-based; details: in vivo; method in brief: as §2
[20] = system: Mus musculus; experiment: Time at which plasma concentration stays above in-vitro IC50 for sEH in C57BL/6JRj mouse at 10 mg/kg, po by LC-MS/MS analysis; format: ADME, organism-based; details: in vivo; method in brief: as §2
[21] = system: Mus musculus; experiment: Time at which plasma concentration stays above in-vitro pA2 for CysLT1 in C57BL/6JRj mouse at 10 mg/kg, po by LC-MS/MS analysis; format: ADME, organism-based; details: in vivo; method in brief: as §2

Structure (SMILES) | EC50 [1] | IC50 [2] | Kb [3] | further results
COc1cc(C(=O)NS(=O)(=O)c2ccccc2C)ccc1Cc1cn(C)c2ccc(NC(=O)NC3CCCC3)cc12 | 2490 nM | 590 nM | 0.794 nM | 
CN(CCOc1ccc(CC2SC(=O)NC2=O)cc1)c1ccccn1 (stereo not drawn) [ROSIGLITAZONE] |  |  |  | Activity [4]: Active; Activity [5]: Active; Activity [6]: Active
COc1cc(C(=O)NS(=O)(=O)c2cccc(Cl)c2)ccc1Cc1cn(C)c2ccc(NC(=O)OC3CCCC3)cc12 | 140 nM | 7000 nM | 0.1 nM | 
COc1cc(C(=O)NS(=O)(=O)c2ccccc2C)ccc1Cc1cn(C)c2ccc(NC(=O)OC3CCCC3)cc12 [ZAFIRLUKAST] | 2440 nM | 2000 nM |  | Activity [7]: Active; Activity [8]: Active; solubility at 24 h [9]: 0.14 µg/mL (≈ 0.243 µM); logD at 30 µM [10]: 2.47; remaining at 4 h, 10 µM [11]: 73%; Activity [12]: inactive; Activity [13]: inactive
COc1cc(C(=O)NS(=O)(=O)c2ccccc2)ccc1Cc1cn(C)c2ccc(NC(=O)OC3CCCC3)cc12 | 230 nM | 2500 nM | 0.0794 nM | 
COc1cc(C(=O)NS(=O)(=O)c2cccc(F)c2)ccc1Cc1cn(C)c2ccc(NC(=O)NC3CCCCC3)cc12 | 200 nM | 410 nM | 12.6 nM | 
COc1cc(C(=O)NS(=O)(=O)c2cccc(C(F)(F)F)c2)ccc1Cc1cn(C)c2ccc(NC(=O)NC3CCCCC3)cc12 | 350 nM | 1490 nM | 5.01 nM | 
COc1cc(C(=O)NS(=O)(=O)c2cc(Cl)cc(Cl)c2)ccc1Cc1cn(C)c2ccc(NC(=O)NC3CCCCC3)cc12 | 740 nM | 550 nM | 6.31 nM | 
COc1cc(C(=O)NS(=O)(=O)c2ccccc2)ccc1Cc1cn(C)c2ccc(NC(=O)NC3CCCCC3)cc12 |  |  | 2 nM | Activity [8]: Not Active; solubility at 24 h [9]: 2.1 µg/mL (≈ 3.65 µM); logD at 30 µM [10]: 1.7; remaining at 4 h, 10 µM [11]: 65%; Activity [14]: Non-Toxic; Activity [15]: Not Active; Activity [4]: Not Active; half-life [16]: 114 min; Activity [17]: Active; Activity [12]: inactive; Activity [13]: Active; Drug uptake [18]: Active; Activity [6]: inactive; Time [19]: 4 h; Time [20]: 8 h; Time [21]: 8 h
COc1cc(C(=O)NS(=O)(=O)c2cccc(Cl)c2)ccc1Cc1cn(C)c2ccc(NC(=O)NC3CCCCC3)cc12 | 370 nM | 680 nM | 1.26 nM | 
COc1cc(C(=O)NS(=O)(=O)c2ccccc2C)ccc1Cc1cn(C)c2ccc(NC(=O)NC3CCCCC3)cc12 | 670 nM | 150 nM | 25.1 nM | 
